Activity calls are given as the source filed them. No cut-off for these calls is given here.
What was measured:
Histone deacetylase 2 = Histone deacetylase 2 (Homo sapiens, UniProt Q92769); assay: Inhibition of His-tagged HDAC2 expressed in Sf9 cells by fluorescence-based assay
[1] = biological target: T1, Protein deacetylase HDAC6 (Homo sapiens, UniProt Q9UBN7); assay: Inhibition of His-tagged HDAC6 expressed in Sf9 cells by fluorescence-based assay
T1 sequence (Q9UBN7 whole entry): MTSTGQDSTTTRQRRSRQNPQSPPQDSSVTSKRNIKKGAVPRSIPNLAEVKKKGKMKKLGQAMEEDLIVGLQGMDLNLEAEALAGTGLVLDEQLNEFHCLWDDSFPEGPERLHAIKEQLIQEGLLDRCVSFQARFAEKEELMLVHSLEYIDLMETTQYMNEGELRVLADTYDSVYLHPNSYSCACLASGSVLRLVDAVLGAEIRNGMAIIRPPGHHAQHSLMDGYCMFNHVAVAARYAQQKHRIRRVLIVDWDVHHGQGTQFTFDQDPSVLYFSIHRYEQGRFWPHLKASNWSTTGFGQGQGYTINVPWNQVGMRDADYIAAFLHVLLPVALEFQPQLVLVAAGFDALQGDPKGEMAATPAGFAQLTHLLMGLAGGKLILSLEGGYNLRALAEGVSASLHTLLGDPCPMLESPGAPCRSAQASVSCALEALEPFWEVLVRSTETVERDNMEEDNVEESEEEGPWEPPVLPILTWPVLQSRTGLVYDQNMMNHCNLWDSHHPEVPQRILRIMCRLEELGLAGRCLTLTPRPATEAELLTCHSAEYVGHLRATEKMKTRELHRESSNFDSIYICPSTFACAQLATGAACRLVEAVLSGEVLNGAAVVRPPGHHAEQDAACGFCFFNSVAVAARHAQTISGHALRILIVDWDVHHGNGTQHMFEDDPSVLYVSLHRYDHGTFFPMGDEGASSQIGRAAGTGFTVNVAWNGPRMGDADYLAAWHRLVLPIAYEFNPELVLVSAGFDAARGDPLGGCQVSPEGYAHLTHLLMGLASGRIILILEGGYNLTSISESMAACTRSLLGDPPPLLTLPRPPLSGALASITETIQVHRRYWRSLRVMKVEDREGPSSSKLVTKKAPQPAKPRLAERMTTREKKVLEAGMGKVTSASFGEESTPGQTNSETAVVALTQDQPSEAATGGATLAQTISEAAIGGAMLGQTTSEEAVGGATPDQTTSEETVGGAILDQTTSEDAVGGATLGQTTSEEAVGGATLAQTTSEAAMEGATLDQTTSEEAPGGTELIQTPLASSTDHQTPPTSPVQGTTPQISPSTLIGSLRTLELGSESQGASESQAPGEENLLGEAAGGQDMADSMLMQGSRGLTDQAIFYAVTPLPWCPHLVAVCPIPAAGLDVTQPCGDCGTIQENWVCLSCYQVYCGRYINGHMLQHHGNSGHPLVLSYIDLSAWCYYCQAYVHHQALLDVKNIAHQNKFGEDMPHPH

[2] = biological target: T2, Polyamine deacetylase HDAC10 (Homo sapiens, UniProt Q969S8); assay: Inhibition of His-tagged HDAC10 expressed in Sf9 cells by fluorescence-based assay
T2 sequence (Q969S8 whole entry): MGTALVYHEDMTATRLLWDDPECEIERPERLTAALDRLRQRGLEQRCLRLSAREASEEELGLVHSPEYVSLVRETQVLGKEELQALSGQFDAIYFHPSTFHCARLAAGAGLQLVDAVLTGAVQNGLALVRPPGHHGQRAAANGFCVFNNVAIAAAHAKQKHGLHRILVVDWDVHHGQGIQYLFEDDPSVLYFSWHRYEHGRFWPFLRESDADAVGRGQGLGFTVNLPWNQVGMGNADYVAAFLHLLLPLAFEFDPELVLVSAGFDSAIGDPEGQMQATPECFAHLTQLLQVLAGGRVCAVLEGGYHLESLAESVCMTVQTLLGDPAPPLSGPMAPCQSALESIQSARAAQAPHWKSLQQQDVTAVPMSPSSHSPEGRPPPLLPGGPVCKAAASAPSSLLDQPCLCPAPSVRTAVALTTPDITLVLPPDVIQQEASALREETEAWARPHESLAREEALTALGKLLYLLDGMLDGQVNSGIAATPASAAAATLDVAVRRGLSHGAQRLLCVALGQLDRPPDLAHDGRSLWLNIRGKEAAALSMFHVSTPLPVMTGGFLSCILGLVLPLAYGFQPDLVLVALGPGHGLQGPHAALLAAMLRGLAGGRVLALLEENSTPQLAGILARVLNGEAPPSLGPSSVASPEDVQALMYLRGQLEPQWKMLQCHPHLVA

Histone deacetylase 8 = biological target: T3, Histone deacetylase 8 (Homo sapiens, UniProt Q9BY41); assay: Inhibition of His-tagged HDAC8 expressed in Sf9 cells by fluorescence-based assay
T3 sequence (Q9BY41 whole entry): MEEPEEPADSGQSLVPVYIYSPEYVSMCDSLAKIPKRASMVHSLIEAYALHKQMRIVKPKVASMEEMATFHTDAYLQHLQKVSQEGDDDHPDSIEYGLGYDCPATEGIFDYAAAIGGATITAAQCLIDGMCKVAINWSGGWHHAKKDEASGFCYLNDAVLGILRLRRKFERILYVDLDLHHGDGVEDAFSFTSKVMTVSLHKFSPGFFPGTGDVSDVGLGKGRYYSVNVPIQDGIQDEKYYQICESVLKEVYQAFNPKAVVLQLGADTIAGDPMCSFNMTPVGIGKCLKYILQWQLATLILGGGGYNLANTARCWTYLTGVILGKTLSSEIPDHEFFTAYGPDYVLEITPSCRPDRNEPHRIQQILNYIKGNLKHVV

Histone deacetylase 1 = Histone deacetylase 1 (Homo sapiens, UniProt Q13547); assay: Inhibition of His-tagged HDAC1 expressed in Sf9 cells by fluorescence-based assay
Primary neuron = assay: Increase in histone H4 acetylation in Sprague-Dawley rat neurons at 50 uM after 8 hrs; type: functional
Outline: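 Rat primary cortical neurons (fetal Sprague-Dawley, E17) treated 8 h; histones acid-extracted (0.4 N H2SO4) from nuclei, TCA-precipitated, run on 15% SDS gel; immunoblot with acetyl-H4 (1:1000) and total H4 (1:4000) antibodies, 3 h RT, HRP secondary 2 h, enhanced chemiluminescence detection.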

neuronal [3] = assay: Protection against HCA-induced oxidative stress in Sprague-Dawley rat neuronal cells by MTT assay; type: functional, cell-based
Outline: (§1)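 Cortical neurons from E17 Sprague-Dawley rat fetuses, used 24 h after plating, in MEM with 5.5 g/L glucose, 10% fetal calf serum, 2 mM L-glutamine, 100 µM cystine; 5 mM HCA (pH 7.5) added together with compound (10 µM unless stated); viability after 48 h by MTT and calcein-AM/ethidium homodimer-1 staining; mean ± SE of four replicates.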

[4] = Toxicity against Sprague-Dawley rat neuronal cells at 50 uM; type: cell-based
neuronal [5] = assay: Protection against HCA-induced oxidative stress Sprague-Dawley rat neuronal cells at 10 uM; type: functional, cell-based; outline: as §1

Sequence of Histone deacetylase 2 (Q92769 whole entry): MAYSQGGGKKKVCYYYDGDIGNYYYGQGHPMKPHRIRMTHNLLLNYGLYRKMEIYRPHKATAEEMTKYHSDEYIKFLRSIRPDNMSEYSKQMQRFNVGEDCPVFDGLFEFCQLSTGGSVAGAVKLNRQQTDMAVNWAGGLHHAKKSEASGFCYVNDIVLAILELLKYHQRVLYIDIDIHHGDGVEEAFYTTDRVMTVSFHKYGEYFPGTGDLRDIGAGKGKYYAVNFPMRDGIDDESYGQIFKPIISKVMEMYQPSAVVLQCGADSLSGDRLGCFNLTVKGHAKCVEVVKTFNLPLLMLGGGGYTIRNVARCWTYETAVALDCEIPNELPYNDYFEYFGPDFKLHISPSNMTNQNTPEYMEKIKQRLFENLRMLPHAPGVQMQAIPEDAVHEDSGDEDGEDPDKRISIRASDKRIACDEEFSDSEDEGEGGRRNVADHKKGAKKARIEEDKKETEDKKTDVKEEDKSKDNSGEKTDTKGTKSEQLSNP
Sequence of Histone deacetylase 1 (Q13547 whole entry): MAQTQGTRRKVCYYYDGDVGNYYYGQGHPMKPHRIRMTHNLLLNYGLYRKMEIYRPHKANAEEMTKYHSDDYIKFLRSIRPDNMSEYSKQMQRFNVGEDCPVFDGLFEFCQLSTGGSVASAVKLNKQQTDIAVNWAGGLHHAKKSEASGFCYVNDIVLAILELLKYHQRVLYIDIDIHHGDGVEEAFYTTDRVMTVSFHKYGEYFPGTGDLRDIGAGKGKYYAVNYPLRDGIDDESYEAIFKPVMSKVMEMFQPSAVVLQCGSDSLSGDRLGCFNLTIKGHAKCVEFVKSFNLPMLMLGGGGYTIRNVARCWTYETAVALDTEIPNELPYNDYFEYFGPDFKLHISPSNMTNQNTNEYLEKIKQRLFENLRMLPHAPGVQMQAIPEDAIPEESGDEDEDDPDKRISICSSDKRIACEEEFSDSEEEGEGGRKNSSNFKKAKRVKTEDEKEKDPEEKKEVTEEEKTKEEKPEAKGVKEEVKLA

| Compound | IC50 (Histone deacetylase 2) [µM] | IC50 [1] [µM] | IC50 [2] [µM] | IC50 (Histone deacetylase 8) [µM] | IC50 (Histone deacetylase 1) [µM] | Activity (Primary neuron) | Activity (neuronal [3]) | Activity [4] | Activity (neuronal [5]) |
| --- | --- | --- | --- | --- | --- | --- | --- | --- | --- |
| CN(C)c1ccc(C(=O)NCCCCCNC(=O)CS)cc1 | – | 0.114 | 1.54 | 10.2 | 1.08 | – | – | – | – |
| O=C(CS)NCCCCCCNC(=O)Nc1ccccc1 | > 30 | 2.01 | > 30 | 13.9 | 10.8 | inactive | Dose-dependent effect | Non-toxic | – |
| CN(C)c1ccc(C(=O)NCCCCNC(=O)CS)cc1 | > 30 | 0.62 | 29.7 | > 30 | 11.9 | – | – | – | – |
| CN(C)c1ccc(C(=O)NCCCNC(=O)CS)cc1 | > 30 | 0.216 | 8.78 | 12.3 | 5.26 | inactive | Dose-dependent effect | Non-toxic | – |
| N[C@@H](Cc1c[nH]c2ccccc12)C(=O)Nc1ccccc1-c1ccc(NC(=O)CCCCCCC(=O)NO)cc1 | 0.167 | 0.0054 | 0.0283 | 1.72 | 0.0267 | – | – | – | – |
| CN(C)c1ccc(C(=O)NCCCCCCNC(=O)CS)cc1 | 4.64 | 0.482 | 3.43 | 19.1 | 1.43 | Active | – | – | Active |
| O=C(CS)NCCCCCC(=O)Nc1cccc2cccnc12 | 7.38 | 0.0953 | 10.7 | 6.12 | 3.22 | Active | – | – | Active |

More lines, main results first:

| IC50 (Histone deacetylase 2) [µM] | IC50 [1] [µM] | IC50 [2] [µM] | IC50 (Histone deacetylase 8) [µM] | IC50 (Histone deacetylase 1) [µM] | Compound | Activity (Primary neuron) | Activity (neuronal [3]) | Activity [4] | Activity (neuronal [5]) |
| --- | --- | --- | --- | --- | --- | --- | --- | --- | --- |
| 1.05 | 0.102 | 0.173 | 3.41 | 0.152 | O=C(CCCCCNC(=O)NC12CC3CC(CC(C3)C1)C2)NO | – | – | – | – |
| 0.492 | 0.0455 | 0.178 | 1.05 | 0.13 | CN(C)c1ccc(CNC(=O)NCCC(=O)NO)cc1 | – | – | – | – |
| 0.113 | 0.0037 | 0.0111 | 4.09 | 0.0085 | O=C(CCCCCCC(=O)Nc1nc(-c2cccc([N+](=O)[O-])c2)cs1)NO | – | – | – | – |
| 0.647 | 0.0345 | 0.176 | 1.74 | 0.209 | CN(C)c1ccc(NC(=O)NCCCCCCC(=O)NO)cc1 | – | – | – | – |
| 0.205 | 0.009 | 0.0421 | 2.06 | 0.0369 | N[C@@H](Cc1ccc(O)cc1)C(=O)Nc1ccccc1-c1ccc(NC(=O)CCCCCCC(=O)NO)cc1 | – | – | – | – |
